# Results gathered from unrelated publications.
# Lines come from different studies, so protocols differ.
# HTR1A: 5-hydroxytryptamine receptor 1A (HTR1A, Homo sapiens, UniProt P08908)
# Si: Sucrase-isomaltase, intestinal (Si, Rattus norvegicus, UniProt P23739)
# MAPK14: Mitogen-activated protein kinase 14 (MAPK14, Homo sapiens, UniProt Q16539)
# Dihydrofolate reductase: Dihydrofolate reductase (Bos taurus, UniProt P00376)
SMILES,target,assay,IC50 [µM]
NC(=O)c1nnn(Cc2cc(Cl)c(C(=O)c3ccc(Cl)cc3)c(Cl)c2)c1N,HTR1A,"cAMP, antagonist",1.75
COc1cc(C(=O)O)ccc1O,Si,"enzyme activity, inhibitor, absorbance",1650
c1ccc(-c2[nH]ccc2-c2ccnc3ccccc23)nc1,MAPK14,"enzyme activity, inhibitor, ADP detection",> 30
Cc1cc(O)c(-c2ccc([C@@H](C)CN(C)C)cc2)c2c1[nH]c(=O)c1sccc12,"Cyclin-dependent kinase 14, with cyclin Y (CDK14, Homo sapiens, UniProt O94921)","enzyme activity, inhibitor",> 1
N=c1sc(C(=O)c2ccc(Nc3cnccn3)cc2)nn1-c1ccccc1,Dihydrofolate reductase,"enzyme activity, inhibitor",6.49
COc1cc(C=O)cc(OC)c1O,Si,"enzyme activity, inhibitor, absorbance",1110
CNCc1cc(-c2cc(O)ccc2OC(F)(F)F)ccc1F,"Estrogen receptor (ESR1, Homo sapiens, UniProt P03372, Y537S)","coactivator recruitment, TR-FRET",~18
CC(=O)C1=NN(c2ccccc2)C(=C(C#N)C(=O)c2ccc(Nc3cnccn3)cc2)S1,Dihydrofolate reductase,"enzyme activity, inhibitor",1.95
Oc1ccccc1-c1n[nH]cc1-c1ccnc2ccccc12,MAPK14,"enzyme activity, inhibitor, ADP detection",0.73
COc1ccccc1N1CCN(CC(C(=O)NC(C)(C)C)c2ccccc2)CC1 (stereo not drawn),HTR1A,"cAMP, antagonist, TR-FRET",0.376
Fc1ccc(Cc2[nH]nc(-c3ccccn3)c2-c2ccnc3ccccc23)cc1,MAPK14,"enzyme activity, inhibitor, ADP detection",3.5
N=c1sc(C(=O)c2ccc(Nc3cnccn3)cc2)nn1-c1ccc([N+](=O)[O-])cc1,Dihydrofolate reductase,"enzyme activity, inhibitor",4.48
